From paper PMC12578630 (Nature Microbiology, 2025)
Values after ≈ are worked out from the molar mass of the structure shown. Where two headings read alike, the source gives them in different places.

Legend:
MRSA QLH-2022-718 = test: Bacterial resistance development, serial passage; type: cell-based, Staphylococcus aureus; conditions: for MIC: Staphylococcus aureus, MRSA
[1] = Histologic changes in the kidney and colon; type: in vivo, mouse; conditions: H&E, infected and treated mice
Procedure, shortened: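 Tissue fixed in 4% paraformaldehyde for at least 24 h, dehydrated through graded ethanol, cleared in xylene, paraffin-embedded. Sections cut at 4 μm, dried at 60 °C, dewaxed and rehydrated. Stained with haematoxylin (3–5 min), differentiated and blued, counterstained with eosin (15 s), then dehydrated, cleared and mounted in neutral balsam. Imaged by light microscopy.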

CRAB QLH-2022-637 = test: Bacterial resistance development, serial passage; type: cell-based, Acinetobacter baumannii; conditions: serial passage at 0.5-fold MIC

Row | Molecule | MIC (MRSA QLH-2022-718; read-out: MIC after 18 passages) | MIC (MRSA QLH-2022-718; read-out: MIC at the first passage) | fold increase in MIC after 18 passages (MRSA QLH-2022-718; serial passage at 0.5-fold MIC) | kidney tissue histology, in words [1] | fold increase in MIC after 20 passages (CRAB QLH-2022-637)
1 | CN[C@H](CC(C)C)C(=O)N[C@H]1C(=O)N[C@@H](CC(N)=O)C(=O)N[C@H]2C(=O)N[C@H]3C(=O)N[C@H](C(=O)N[C@H](C(=O)O)c4cc(O)cc(O)c4-c4cc3ccc4O)[C@H](O)c3ccc(c(Cl)c3)Oc3cc2cc(c3O[C@@H]2O[C@H](CO)[C@@H](O)[C@H](O)[C@H]2O[C@H]2C[C@](C)(N)[C@H](O)[C@H](C)O2)Oc2ccc(cc2Cl)[C@H]1O [vancomycin] | ≥ 64 µg/mL | 0.5 µg/mL (≈ 0.345 µM) | ≥ 128 fold | histopathological changes: cytoplasmic rarefaction and pale staining | –
2 | polymyxin B | – | – | – | A small amount of venous stasis | 32 fold
